# Measurements from ChEMBL document CHEMBL1155242, “Radiolabeled 5-iodo-3'-O-(17beta-succinyl-5alpha-androstan-3-one)-2'-deoxyuridine and its 5'-monophosphate for imaging and therapy of androgen receptor-positive cancers: synthesis and biological evaluation” (J Med Chem, 2009).
# Tests used:
# [1] = system: OVCAR-3; test: Antitumor activity against human OVCAR-3 cells xenografted in athymic NCr mouse assessed as tumor burden in peritoneum at 0.25 mCi, ip administered 31 days after tumor implantation as single bolus dose measured 55 days after implantation by gamma counting in presence of SHBG (Rvb= 4.1 +/- 0.6 g); assay type: functional
# [2] = Chemical stability in phosphate buffer saline by HPLC analysis; assay type: physicochemical
# [3] = target: T1, Sex hormone-binding globulin (Homo sapiens, UniProt P04278); test: Binding affinity to human sex hormone binding globulin at 20 uCi after 60 mins by reversed phase HPLC analysis; assay type: ADME; conditions: 1 h
# T1 sequence (P04278 whole entry): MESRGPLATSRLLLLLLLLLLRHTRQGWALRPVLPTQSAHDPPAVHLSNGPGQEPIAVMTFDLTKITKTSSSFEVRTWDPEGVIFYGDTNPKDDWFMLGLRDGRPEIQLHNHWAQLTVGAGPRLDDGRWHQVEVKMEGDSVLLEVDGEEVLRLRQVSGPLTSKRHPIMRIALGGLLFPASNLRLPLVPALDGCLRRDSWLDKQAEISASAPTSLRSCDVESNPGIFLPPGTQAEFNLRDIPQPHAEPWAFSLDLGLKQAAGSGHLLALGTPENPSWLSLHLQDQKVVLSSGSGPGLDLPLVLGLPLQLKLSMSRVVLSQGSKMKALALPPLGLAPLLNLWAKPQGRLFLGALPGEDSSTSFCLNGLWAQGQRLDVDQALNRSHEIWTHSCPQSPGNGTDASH
# [4] = system: Heart; test: Biodistribution in heart of athymic NCr mouse xenografted with human OVCAR-3 cells assessed per gram of tissue at an average 39.5 uCi/dose, ip administered 9 days after tumor implantation as six fractionated doses every 4 days measured after 2 weeks of last dose by gamma counting; assay type: ADME, organism-based; conditions: in vivo, 336 h
# Outline: (§1)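 OVCAR-3-bearing and healthy athymic mice given fractionated ip doses on the six-dose every-4-days schedule; tissues, tumor and lavaged cells γ-counted at necropsy, %ID/g; DNA-bound 125I in cells measured as cpm/cell.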
# [5] = Biodistribution in large intestine of athymic NCr mouse xenografted with human OVCAR-3 cells assessed per gram of tissue at an average 39.5 uCi/dose, ip administered 9 days after tumor implantation as six fractionated doses every 4 days measured after 2 weeks of last dose by gamma counting; assay type: ADME, organism-based; conditions: in vivo, 336 h; outline: as §1
# [6] = system: Kidney; test: Biodistribution in kidney of athymic NCr mouse xenografted with human OVCAR-3 cells assessed per gram of tissue at an average 39.5 uCi/dose, ip administered 9 days after tumor implantation as six fractionated doses every 4 days measured after 2 weeks of last dose by gamma counting; assay type: ADME, organism-based; conditions: in vivo, 336 h; outline: as §1
# [7] = Biodistribution in peritoneum of athymic NCr mouse xenografted with human OVCAR-3 cells at 1.12 uCi, ip after 24 hrs by gamma counting; assay type: ADME, organism-based; conditions: in vivo
# [8] = system: Serum; test: Stability in human serum assessed as half life at 10 to 20 uCi/mL by reversed phase HPLC analysis; assay type: ADME, cell-free
# Outline: (§2)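 The compound was incubated with rabbit or human serum at ambient temperature, and aliquots were taken at 1, 5 and 24 h. Aliquots were run on size-exclusion HPLC (TSK3000; 0.1 M potassium phosphate/0.1 M Na2SO4, pH 6.8, then an acetonitrile gradient). Extracts were run on C18 reversed-phase HPLC (water/acetonitrile with 0.07% TFA). Half-lives came from a monoexponential fit.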
# [9] = system: Serum; test: Stability in human serum assessed as half life at 10 to 20 uCi/mL by size-exclusion HPLC analysis; assay type: ADME, cell-free; outline: as §2
# [10] = Stability in human OVCAR-3 cells expressing androgen receptor assessed as half life at 0.01 to 5 uCi/mL by silica gel instant thin layer chromatography; assay type: ADME, cell-based
# [11] = system: OVCAR-3; test: Cytotoxicity against human OVCAR-3 cells expressing androgen receptor assessed as cell survival at 0.01 to 5 uCi/mL after 24 hrs; assay type: functional
# [12] = Chemical stability in RPMI-1640 serum-free medium assessed as intact compound remaining at 12.2 uCi up to 6 hrs by HPLC analysis; assay type: physicochemical; conditions: read-out: Stability
# [13] = system: OVCAR-3; test: Antitumor activity against human OVCAR-3 cells xenografted in athymic NCr mouse assessed as number of cancer cells in peritoneum at 180 uCi, ip administered 9 days after tumor implantation as six fractionated doses every 4 days measured after 2 weeks of last dose by gamma counting; assay type: functional
# Outline: (§3)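 OVCAR-3 ip xenografts in athymic mice; six fractionated ip doses every 4 days, total 180 μCi/mouse, with PBS or vehicle ip controls. Nonadherent tumor cells recovered by peritoneal lavage at necropsy, counted and pellet-weighed.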
# [14] = Ratio of drug level in tumor to spleen in athymic NCr mouse xenografted with human OVCAR-3 cells at 180 uCi, ip administered 9 days after tumor implantation as six fractionated doses every 4 days measured after 48 hrs by gamma counting; assay type: ADME, organism-based; conditions: in vivo
# [15] = Clearance in peritoneum of athymic NCr mouse xenografted with human OVCAR-3 cells assessed as half life at 1.12 uCi, ip by gamma counting; assay type: ADME, organism-based; conditions: in vivo
# Outline: (§4)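 Peritoneal clearance measured in athymic NCr-nu/nu mice bearing intraperitoneal NIH:OVCAR-3 xenografts after an ip dose of the 125I compound. The peritoneal cavity was lavaged, and 125I was counted in the lavage and in the recovered tumor cells. Half-lives were estimated from the clearance curves.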
# [16] = Stability in human OVCAR-3 cells expressing androgen receptor assessed as compound degradation at 0.1 uCi/mL up to 4 hrs by silica gel instant thin layer chromatography; assay type: ADME, cell-based; conditions: read-out: Activity
# [17] = Ratio of drug level in tumor to blood in athymic NCr mouse xenografted with human OVCAR-3 cells at 180 uCi, ip administered 9 days after tumor implantation as six fractionated doses every 4 days measured after 72 hrs by gamma counting; assay type: ADME, organism-based; conditions: tumour
# [18] = Ratio of drug level in tumor to liver in athymic NCr mouse xenografted with human OVCAR-3 cells at 180 uCi, ip administered 9 days after tumor implantation as six fractionated doses every 4 days measured after 48 hrs by gamma counting; assay type: ADME, organism-based; conditions: in vivo
# [19] = system: OVCAR-3; test: Antitumor activity against human OVCAR-3 cells xenografted in athymic NCr mouse assessed as reduction of tumor size in peritoneum at 180 uCi, ip administered 9 days after tumor implantation as six fractionated doses every 4 days measured after 2 weeks of last dose by gamma counting; assay type: functional; parameters: scale not given: the % may be the effect or the level left; outline: as §3
# [20] = Clearance in peritoneal cavity of athymic NCr mouse xenografted with human OVCAR-3 cells assessed as half life at 1.12 uCi, ip by gamma counting; assay type: ADME, organism-based; conditions: in vivo; outline: as §4
# [21] = Ratio of drug level in tumor to uterus in athymic NCr mouse xenografted with human OVCAR-3 cells at 180 uCi, ip administered 9 days after tumor implantation as six fractionated doses every 4 days measured after 1.5 hrs by gamma counting; assay type: ADME, organism-based; conditions: in vivo
# [22] = system: OVCAR-3; test: Stability in human OVCAR-3 cells expressing androgen receptor assessed as half life at 0.1 uCi/mL by silica gel instant thin layer chromatography; assay type: ADME, cell-based
# Outline: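 Breakdown was followed with proliferating NIH:OVCAR-3 cells grown in complete RPMI-1640 medium. The distribution of radioactive products released into the culture medium (parent compound, 125IUdR and its 3′-succinate) was measured over time. Half-life was estimated from the time course.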
# [23] = Stability in human OVCAR-3 cells expressing androgen receptor assessed as assessed as compound degradation at 0.01 to 5 uCi/mL up to 24 hrs by silica gel instant thin layer chromatography; assay type: ADME, cell-based; conditions: read-out: Activity
compound,measurement,setting,value
C[C@]12CCC(=O)C[C@@H]1CC[C@@H]1[C@@H]2CC[C@]2(C)[C@@H](OC(=O)CCC(=O)O[C@H]3C[C@H](n4cc([125I])c(=O)[nH]c4=O)O[C@@H]3COP(=O)(O)O)CC[C@@H]12,Activity,[1],3.1 g
same,Stability,[2],Stable
same,Activity,[3],Active
same,Drug uptake,[4],0.003 %ID
same,Drug uptake,[5],0.008 %ID
same,Drug uptake,[6],0.013 %ID
C[C@]12CCC(=O)C[C@@H]1CC[C@@H]1[C@@H]2CC[C@]2(C)[C@@H](OC(=O)CCC(=O)O[C@H]3C[C@H](n4cc([125I])c(=O)[nH]c4=O)O[C@@H]3CO)CC[C@@H]12,Drug uptake,[7],> 95%
same,t1/2,[8],14.7 h
same,t1/2,[9],14.7 h
same,half-life,[10],1440 h
same,Survival,[11],95%
same,"remaining at 6 h, 12.2 uCi",[12],90%
same,Activity,[13],380000000
same,Ratio,[14],24.8
same,t1/2,[15],26 h
same,"metabolised at 4 h, 0.1 uCi/mL",[16],60%
same,Ratio,[17],42.2
same,Ratio,[18],34.4
same,Activity,[19],70%
same,t1/2,[20],68 h
same,Ratio,[21],1.4
same,t1/2,[22],3.2 h
same,metabolised at 24 h,[23],1.1%
